Results from ChEMBL document CHEMBL3580569, “N-Substituted Quinolinonyl Diketo Acid Derivatives as HIV Integrase Strand Transfer Inhibitors and Their Activity against RNase H Function of Reverse Transcriptase” (J Med Chem, 2015).

What was measured:
[1] = target: T1, Human immunodeficiency virus type 1 integrase (Human immunodeficiency virus 1, UniProt Q7ZJM1)
[2] = target: Human immunodeficiency virus type 1 reverse transcriptase (Human immunodeficiency virus 1) (UniProt Q72547); assay: Inhibition of RNase H function of HIV1 reverse transcriptase using DNA/RNA hybrid as substrate at 10 uM by fluorescence spectrometer analysis
Method in brief: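 RNase H activity of HIV-1 RT was measured with an RNA/DNA hybrid substrate at 250 nM final, with 150–800 ng RT, in 50 mM Tris-HCl pH 8.0, 60 mM KCl, 10 mM MgCl2 and 1% DMSO, against DMSO-only wells. Fluorescence (ex 485/em 520 nm) was read each minute over 10 min at 37 °C. Percent inhibition at 10 μM = 100(v0−vi)/v0 from initial rates, run in triplicate.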

[3] = target: T1, Human immunodeficiency virus type 1 integrase; remark: listed apart in the source
[4] = system: Human immunodeficiency virus 1; assay: Antiviral activity against HIV-1 3B infected in human HeLa-CD4-LTR-beta-gal cells assessed as inhibition of viral replication by SpectraMax GEMINI-XS plate reader analysis; type: functional, organism-based; conditions: Human immunodeficiency virus 1, 3B
Method in brief: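 HeLa-CD4-LTR-β-gal cells kept in DMEM, 10% serum, 0.5 mg/mL G418; seeded 10000 cells/well the day before. Drug 3-fold serially diluted over six points on cells (top 50 μM), then fresh medium or concentrated HIV-1(IIIB) supernatant added.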

HeLa = assay: Cytotoxicity against human HeLa-CD4-LTR-beta-gal cells after 24 hrs by ATPlite reagent based luminescence analysis; type: cell-based
[5] = Selectivity index, ratio of CC50 for human HeLa-CD4-LTR-beta-gal cells to EC50 for HIV-1 3B infected in human HeLa-CD4-LTR-beta-gal cells; type: toxicity; conditions: read-out: Ratio CC50/EC50

T1 sequence (Q7ZJM1 whole entry): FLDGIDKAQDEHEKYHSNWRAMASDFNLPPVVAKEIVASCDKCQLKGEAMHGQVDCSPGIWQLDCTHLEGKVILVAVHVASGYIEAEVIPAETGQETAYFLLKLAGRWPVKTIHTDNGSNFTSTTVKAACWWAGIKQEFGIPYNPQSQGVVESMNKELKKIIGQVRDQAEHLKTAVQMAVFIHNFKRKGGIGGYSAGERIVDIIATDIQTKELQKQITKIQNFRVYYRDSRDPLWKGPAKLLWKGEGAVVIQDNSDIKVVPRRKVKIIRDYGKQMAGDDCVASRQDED

| Compound | IC50 [1] [µM] | inhibition [2] [%] | IC50 [3] [µM] | EC50 [4] [µM] | CC50 (HeLa) [µM] | selectivity ratio [5] |
| --- | --- | --- | --- | --- | --- | --- |
| CCOC(=O)/C(O)=C/C(=O)c1cn(Cc2ccc(Cl)cc2)c2ccccc2c1=O | > 37 | 16.1 | > 37 | > 50 |  |  |
| CCOC(=O)/C(O)=C/C(=O)c1cn(Cc2ccc(F)c(Cl)c2)c2c(Cl)cccc2c1=O | 25.1 | 24 | > 333 | > 50 |  |  |
| CCOC(=O)/C(O)=C/C(=O)c1cn(Cc2ccc3ccccc3c2)c2ccccc2c1=O | 32 | 29.7 | > 333 | > 50 |  |  |
| O=C(O)/C(O)=C/C(=O)c1cn(Cc2ccc(F)cc2)c2cc(Cl)c(Cl)cc2c1=O |  |  | > 50 |  |  |  |
| CCOC(=O)/C(O)=C/C(=O)c1cn(Cc2ccncc2)c2ccccc2c1=O | 14 | -5.6 | > 333 | > 50 |  |  |
| O=C(O)/C(O)=C/C(=O)c1cn(Cc2ccncc2)c2ccccc2c1=O | 16 | -2.6 | > 1000 | > 50 |  |  |
| CCOC(=O)/C(O)=C/C(=O)c1cn(Cc2cc(C)cc(C)c2)c2ccccc2c1=O | 1.3 | 21 |  | > 50 |  |  |
| COc1cc2c(cc1Cc1cccc(Cl)c1F)c(=O)c(C(=O)O)cn2[C@H](CO)C(C)C |  |  |  | 0.0142 | > 50 |  |
| CCOC(=O)/C(O)=C/C(=O)c1cn(Cc2ccc([N+](=O)[O-])cc2)c2ccccc2c1=O | > 37 | 31.9 | > 37 | > 50 |  |  |
| O=C(O)/C(O)=C/C(=O)c1cn(Cc2ccc3ccccc3n2)c2ccccc2c1=O | 0.4 | 16.4 | 70 | > 50 |  |  |
| COc1cccc(Cn2cc(C(=O)/C=C(\O)C(=O)O)c(=O)c3ccccc32)c1 [RDS-2161] | 0.14 | 1.9 | > 4.1 | > 50 |  |  |
| O=C(O)/C(O)=C/C(=O)c1cn(Cc2ccccc2)c2ccccc2c1=O | 0.034 | 9.6 | 4 | 15.5 | > 50 |  |
| O=C(O)/C(O)=C/C(=O)c1cn(Cc2ccc(F)c(Cl)c2)c2ccccc2c1=O | 0.19 | 25 | 21 | > 50 |  |  |
| CCOC(=O)/C(O)=C/C(=O)c1cn(CCCCc2ccccc2)c2ccccc2c1=O | 120 | 19.4 | > 333 | > 50 |  |  |
| CCOC(=O)/C(O)=C/C(=O)c1cn(Cc2ccc(OC)cc2)c2ccccc2c1=O | > 37 | 10 | > 37 | > 50 |  |  |
| CCOC(=O)/C(O)=C/C(=O)c1cn(Cc2cc(F)cc(F)c2)c2ccccc2c1=O | 11 | 24 |  | 32.4 | > 50 | > 1.5 |
| Cc1nnc(C(=O)NC(C)(C)c2nc(C(=O)NCc3ccc(F)cc3)c(O)c(=O)n2C)o1 |  |  |  |  | > 50 |  |
| CCOC(=O)/C(O)=C/C(=O)c1cn(Cc2ccc(F)cc2F)c2ccccc2c1=O | 2.2 | 3 |  | 0.58 | > 50 | > 86.2 |
| CCOC(=O)/C(O)=C/C(=O)c1cn(Cc2cc(F)ccc2F)c2ccccc2c1=O | 3.7 | 30 |  | > 50 |  |  |
| O=C(O)/C(O)=C/C(=O)c1cn(Cc2ccc(F)c(Cl)c2)c2c(Cl)cccc2c1=O | 0.096 | 16 | 9.8 | 50 |  |  |
| CCOC(=O)/C(O)=C/C(=O)c1cn(Cc2ccccc2F)c2cc(Cl)ccc2c1=O |  | 2.8 |  | 11 | > 50 | > 4.5 |
| O=C(O)/C(O)=C/C(=O)c1cn(CCCCc2ccccc2)c2ccccc2c1=O | < 0.45 | 33 | > 333 | > 50 |  |  |
| CCOC(=O)/C(O)=C/C(=O)c1cn(Cc2ccc3ccccc3n2)c2ccccc2c1=O | 3.5 | 4.4 | > 1000 | > 50 |  |  |
